pEC50, pIC50: −log10 of the molar value. In brackets after ≈: the same amount, converted by molar mass.
Columns and labels:
[1] = Fraction unbound in human Plasma; format: ADME, cell-free
[2] = target: T1, DNA-dependent protein kinase catalytic subunit (Homo sapiens, UniProt P78527); assay: Inhibition of DNA-PK autophosphorylation at S2056 in human HeLa cells; format: cell-based
[3] = target: T1, DNA-dependent protein kinase catalytic subunit; assay: Inhibition of human DNA-PK using GST-tagged p53N66 as substrate after 1 hr by ELISA-based chemiluminiscence assay
[4] = target: T2, Phosphatidylinositol 4,5-bisphosphate 3-kinase catalytic subunit delta isoform (Homo sapiens, UniProt O00329); assay: Inhibition of PI-3K delta (unknown origin)
T2 sequence (O00329 whole entry): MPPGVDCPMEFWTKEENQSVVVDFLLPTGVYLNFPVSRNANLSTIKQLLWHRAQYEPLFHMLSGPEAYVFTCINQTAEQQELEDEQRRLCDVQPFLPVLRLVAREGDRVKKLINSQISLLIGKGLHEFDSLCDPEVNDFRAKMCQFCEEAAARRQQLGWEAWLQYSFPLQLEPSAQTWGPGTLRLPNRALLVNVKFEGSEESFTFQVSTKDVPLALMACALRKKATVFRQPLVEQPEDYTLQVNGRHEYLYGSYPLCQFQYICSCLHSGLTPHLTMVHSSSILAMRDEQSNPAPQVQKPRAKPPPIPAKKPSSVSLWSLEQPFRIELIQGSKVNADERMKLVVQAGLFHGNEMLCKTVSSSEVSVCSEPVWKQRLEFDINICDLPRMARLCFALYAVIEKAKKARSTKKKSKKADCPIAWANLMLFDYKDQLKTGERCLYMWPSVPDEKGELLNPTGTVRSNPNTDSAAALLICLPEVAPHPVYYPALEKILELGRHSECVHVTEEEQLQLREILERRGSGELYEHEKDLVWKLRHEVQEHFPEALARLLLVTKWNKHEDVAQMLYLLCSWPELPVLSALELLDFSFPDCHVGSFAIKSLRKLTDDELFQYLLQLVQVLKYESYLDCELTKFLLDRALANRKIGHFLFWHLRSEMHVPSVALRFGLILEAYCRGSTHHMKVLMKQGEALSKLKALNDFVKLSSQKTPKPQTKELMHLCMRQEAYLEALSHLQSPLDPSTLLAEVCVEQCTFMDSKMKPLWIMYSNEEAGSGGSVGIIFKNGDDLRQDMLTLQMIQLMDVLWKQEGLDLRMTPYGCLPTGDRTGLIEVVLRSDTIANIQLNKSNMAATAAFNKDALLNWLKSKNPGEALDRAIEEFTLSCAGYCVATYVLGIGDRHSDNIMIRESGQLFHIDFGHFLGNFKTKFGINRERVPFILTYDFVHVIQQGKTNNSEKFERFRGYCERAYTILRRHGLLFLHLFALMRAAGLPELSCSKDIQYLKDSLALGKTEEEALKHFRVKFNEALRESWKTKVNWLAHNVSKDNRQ

[5] = target: Serine/threonine-protein kinase mTOR (Homo sapiens, UniProt P42345); assay: Inhibition of mTOR (unknown origin)
[6] = target: Serine-protein kinase ATM (Homo sapiens, UniProt Q13315); assay: Inhibition of ATM (unknown origin)
[7] = target: Serine/threonine-protein kinase ATR (Homo sapiens, UniProt Q13535); assay: Inhibition of ATR (unknown origin)
HeLa [8] = assay: Antiproliferative activity against human HeLa cells assessed as cell survival ratio at 0.5 uM treated 1 hr before 2Gy ionizing radiation measured after 6 to 8 days by DMR clonogenic assay; format: functional
Summary of the method: (§1)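 HeLa cells seeded in 6-well dishes, incubated overnight at 37 °C/5% CO2, pre-treated 1 h with vehicle or inhibitor (0.1 or 0.5 μM), then given 2 Gy X-ray IR and held overnight. Medium then replaced without compound and culture continued 6-8 days. Colonies Giemsa-stained and counted automatically. DMR = % survival (vehicle, 2 Gy) / % survival (compound, 2 Gy).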

Cytochrome P450 2C9 = Cytochrome P450 2C9 (Homo sapiens, UniProt P11712); assay: Inhibition of CYP2C9 (unknown origin); format: ADME
[9] = Aqueous solubility of the compound at pH 7.4; format: physicochemical; details: buffer
Cytochrome P450 2D6 = Cytochrome P450 2D6 (Homo sapiens, UniProt P10635); assay: Inhibition of CYP2D6 (unknown origin); format: ADME
[10] = Lipophilicity, log D of the compound; format: physicochemical; details: octanol/water
[11] = target: Voltage-gated inwardly rectifying potassium channel KCNH2 (Homo sapiens, UniProt Q12809); assay: Inhibition of human ERG expressed in cisapride treated CHO cells by Ion Works assay
Cytochrome P450 1A2 = target: T3, Cytochrome P450 1A2 (Homo sapiens, UniProt P05177); assay: Inhibition of CYP1A2 (unknown origin); format: ADME
T3 sequence (P05177 whole entry): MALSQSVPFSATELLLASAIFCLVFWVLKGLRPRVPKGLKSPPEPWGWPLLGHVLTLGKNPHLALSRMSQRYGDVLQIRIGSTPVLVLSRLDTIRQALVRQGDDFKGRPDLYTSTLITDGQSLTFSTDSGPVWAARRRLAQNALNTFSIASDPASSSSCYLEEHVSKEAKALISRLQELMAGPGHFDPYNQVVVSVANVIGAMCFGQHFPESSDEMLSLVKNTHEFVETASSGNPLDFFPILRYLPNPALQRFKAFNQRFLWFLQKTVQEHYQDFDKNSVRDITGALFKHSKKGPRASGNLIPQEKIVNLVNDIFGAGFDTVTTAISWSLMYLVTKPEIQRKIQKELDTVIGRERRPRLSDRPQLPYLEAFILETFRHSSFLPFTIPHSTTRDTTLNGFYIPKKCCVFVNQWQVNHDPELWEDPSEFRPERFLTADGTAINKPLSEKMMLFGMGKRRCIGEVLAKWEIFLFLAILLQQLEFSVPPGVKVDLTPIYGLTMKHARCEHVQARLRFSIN

Cytochrome P450 3A4 = Cytochrome P450 3A4 (Homo sapiens, UniProt P08684); assay: Inhibition of CYP3A4 (unknown origin); format: ADME
HeLa [12] = assay: Antiproliferative activity against human HeLa cells assessed as cell survival ratio at 0.1 uM treated 1 hr before 2Gy ionizing radiation measured after 6 to 8 days by DMR clonogenic assay; format: functional; summary of the method: as §1
Cytochrome P450 2C19 = Cytochrome P450 2C19 (Homo sapiens, UniProt P33261); assay: Inhibition of CYP2C19 (unknown origin); format: ADME
[13] = target: Phosphatidylinositol 4,5-bisphosphate 3-kinase catalytic subunit beta isoform (Homo sapiens, UniProt P42338); assay: Inhibition of PI-3K beta (unknown origin)
[14] = target: T1, DNA-dependent protein kinase catalytic subunit; assay: Inhibition of DNA-PK (unknown origin)
[15] = target: Phosphatidylinositol 4,5-bisphosphate 3-kinase catalytic subunit gamma isoform (Homo sapiens, UniProt P48736); assay: Inhibition of PI-3K gamma (unknown origin)
[16] = target: Phosphatidylinositol 4,5-bisphosphate 3-kinase catalytic subunit alpha isoform (Homo sapiens, UniProt P42336); assay: Inhibition of PI-3K alpha (unknown origin)
[17] = target: Aurora kinase B (Homo sapiens) (UniProt Q96GD4); assay: Inhibition of Aurora kinase B (unknown origin); details: concentration not given here
HeLa [18] = assay: Antiproliferative activity against human HeLa cells assessed as cell viability after 6 to 8 days by DMR clonogenic assay; format: cell-based

Sequence of Cytochrome P450 2D6 (P10635 whole entry): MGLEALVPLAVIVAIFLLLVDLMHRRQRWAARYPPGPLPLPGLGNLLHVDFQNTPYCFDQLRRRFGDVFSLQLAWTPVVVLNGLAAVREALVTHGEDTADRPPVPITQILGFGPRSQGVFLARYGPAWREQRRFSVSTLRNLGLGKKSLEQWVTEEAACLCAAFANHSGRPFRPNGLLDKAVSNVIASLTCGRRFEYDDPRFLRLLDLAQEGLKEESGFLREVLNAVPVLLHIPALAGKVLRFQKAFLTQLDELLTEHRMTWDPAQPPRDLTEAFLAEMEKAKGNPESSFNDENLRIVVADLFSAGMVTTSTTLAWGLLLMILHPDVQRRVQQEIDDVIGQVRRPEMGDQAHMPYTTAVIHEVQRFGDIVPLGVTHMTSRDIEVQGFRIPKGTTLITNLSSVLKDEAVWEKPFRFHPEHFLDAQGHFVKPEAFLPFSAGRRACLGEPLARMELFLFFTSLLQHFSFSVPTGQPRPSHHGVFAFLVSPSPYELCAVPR
Sequence of Serine/threonine-protein kinase ATR (Q13535 whole entry): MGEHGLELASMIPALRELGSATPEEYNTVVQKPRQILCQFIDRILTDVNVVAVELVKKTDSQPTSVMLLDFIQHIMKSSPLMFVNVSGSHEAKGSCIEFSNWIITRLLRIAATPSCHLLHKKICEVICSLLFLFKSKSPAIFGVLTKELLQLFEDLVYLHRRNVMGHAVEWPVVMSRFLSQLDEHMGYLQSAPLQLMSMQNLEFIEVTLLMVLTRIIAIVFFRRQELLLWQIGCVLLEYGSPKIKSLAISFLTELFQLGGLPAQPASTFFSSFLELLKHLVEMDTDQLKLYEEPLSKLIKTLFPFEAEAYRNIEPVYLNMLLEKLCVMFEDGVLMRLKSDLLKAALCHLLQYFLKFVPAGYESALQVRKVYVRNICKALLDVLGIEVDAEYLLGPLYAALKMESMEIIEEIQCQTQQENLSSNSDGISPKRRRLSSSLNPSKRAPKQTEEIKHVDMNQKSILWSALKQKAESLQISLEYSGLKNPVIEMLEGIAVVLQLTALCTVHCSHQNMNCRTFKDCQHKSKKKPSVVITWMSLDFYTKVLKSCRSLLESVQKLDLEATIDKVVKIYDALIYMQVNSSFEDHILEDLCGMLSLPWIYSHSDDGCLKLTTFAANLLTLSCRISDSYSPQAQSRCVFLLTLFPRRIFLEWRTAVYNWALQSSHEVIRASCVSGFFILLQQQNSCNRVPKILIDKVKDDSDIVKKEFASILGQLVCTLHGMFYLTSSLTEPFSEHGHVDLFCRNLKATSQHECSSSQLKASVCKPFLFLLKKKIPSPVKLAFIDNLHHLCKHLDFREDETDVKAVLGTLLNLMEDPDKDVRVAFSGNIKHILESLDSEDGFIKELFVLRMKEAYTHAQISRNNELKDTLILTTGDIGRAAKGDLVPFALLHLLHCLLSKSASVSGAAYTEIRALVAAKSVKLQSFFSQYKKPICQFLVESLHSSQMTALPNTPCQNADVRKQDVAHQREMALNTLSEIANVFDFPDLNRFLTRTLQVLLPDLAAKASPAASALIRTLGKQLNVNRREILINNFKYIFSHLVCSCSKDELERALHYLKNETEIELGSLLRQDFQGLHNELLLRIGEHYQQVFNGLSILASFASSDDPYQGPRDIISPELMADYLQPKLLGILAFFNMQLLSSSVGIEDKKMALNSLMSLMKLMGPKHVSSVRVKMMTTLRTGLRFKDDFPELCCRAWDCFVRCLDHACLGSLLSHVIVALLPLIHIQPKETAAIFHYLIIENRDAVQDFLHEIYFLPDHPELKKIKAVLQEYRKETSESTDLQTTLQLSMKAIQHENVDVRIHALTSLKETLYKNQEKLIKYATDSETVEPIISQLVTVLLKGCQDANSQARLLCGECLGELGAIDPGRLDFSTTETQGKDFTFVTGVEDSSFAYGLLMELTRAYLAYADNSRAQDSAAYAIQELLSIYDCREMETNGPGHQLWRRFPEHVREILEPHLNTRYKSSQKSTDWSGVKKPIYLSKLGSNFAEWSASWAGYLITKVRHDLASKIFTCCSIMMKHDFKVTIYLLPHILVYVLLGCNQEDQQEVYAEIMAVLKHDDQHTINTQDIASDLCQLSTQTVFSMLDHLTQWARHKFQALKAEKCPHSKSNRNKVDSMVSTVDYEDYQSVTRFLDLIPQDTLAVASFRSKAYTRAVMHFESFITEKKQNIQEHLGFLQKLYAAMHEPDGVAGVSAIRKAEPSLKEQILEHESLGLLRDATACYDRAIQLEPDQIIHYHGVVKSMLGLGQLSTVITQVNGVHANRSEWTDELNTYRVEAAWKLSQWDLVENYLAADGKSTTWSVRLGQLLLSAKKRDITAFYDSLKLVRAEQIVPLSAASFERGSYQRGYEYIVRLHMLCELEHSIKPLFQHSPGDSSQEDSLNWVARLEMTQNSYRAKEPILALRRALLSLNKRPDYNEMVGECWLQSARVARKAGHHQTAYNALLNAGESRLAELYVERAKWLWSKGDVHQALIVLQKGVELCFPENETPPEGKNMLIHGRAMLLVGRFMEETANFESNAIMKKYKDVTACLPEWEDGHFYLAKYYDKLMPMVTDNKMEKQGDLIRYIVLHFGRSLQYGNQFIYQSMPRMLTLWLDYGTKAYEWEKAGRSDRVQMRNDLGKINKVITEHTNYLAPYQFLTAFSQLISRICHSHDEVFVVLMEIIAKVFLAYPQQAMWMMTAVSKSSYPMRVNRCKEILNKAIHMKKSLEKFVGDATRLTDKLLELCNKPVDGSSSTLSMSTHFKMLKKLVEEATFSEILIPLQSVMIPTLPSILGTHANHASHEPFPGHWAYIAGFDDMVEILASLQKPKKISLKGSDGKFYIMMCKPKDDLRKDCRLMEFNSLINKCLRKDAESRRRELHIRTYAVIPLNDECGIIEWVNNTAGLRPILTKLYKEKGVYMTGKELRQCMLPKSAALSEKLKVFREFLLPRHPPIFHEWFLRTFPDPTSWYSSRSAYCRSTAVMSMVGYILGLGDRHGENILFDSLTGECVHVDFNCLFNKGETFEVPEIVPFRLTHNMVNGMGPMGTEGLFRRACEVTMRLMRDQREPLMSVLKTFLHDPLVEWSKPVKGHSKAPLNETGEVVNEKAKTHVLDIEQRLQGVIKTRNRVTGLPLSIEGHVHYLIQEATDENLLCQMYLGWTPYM
Sequence of Voltage-gated inwardly rectifying potassium channel KCNH2 (Q12809 whole entry): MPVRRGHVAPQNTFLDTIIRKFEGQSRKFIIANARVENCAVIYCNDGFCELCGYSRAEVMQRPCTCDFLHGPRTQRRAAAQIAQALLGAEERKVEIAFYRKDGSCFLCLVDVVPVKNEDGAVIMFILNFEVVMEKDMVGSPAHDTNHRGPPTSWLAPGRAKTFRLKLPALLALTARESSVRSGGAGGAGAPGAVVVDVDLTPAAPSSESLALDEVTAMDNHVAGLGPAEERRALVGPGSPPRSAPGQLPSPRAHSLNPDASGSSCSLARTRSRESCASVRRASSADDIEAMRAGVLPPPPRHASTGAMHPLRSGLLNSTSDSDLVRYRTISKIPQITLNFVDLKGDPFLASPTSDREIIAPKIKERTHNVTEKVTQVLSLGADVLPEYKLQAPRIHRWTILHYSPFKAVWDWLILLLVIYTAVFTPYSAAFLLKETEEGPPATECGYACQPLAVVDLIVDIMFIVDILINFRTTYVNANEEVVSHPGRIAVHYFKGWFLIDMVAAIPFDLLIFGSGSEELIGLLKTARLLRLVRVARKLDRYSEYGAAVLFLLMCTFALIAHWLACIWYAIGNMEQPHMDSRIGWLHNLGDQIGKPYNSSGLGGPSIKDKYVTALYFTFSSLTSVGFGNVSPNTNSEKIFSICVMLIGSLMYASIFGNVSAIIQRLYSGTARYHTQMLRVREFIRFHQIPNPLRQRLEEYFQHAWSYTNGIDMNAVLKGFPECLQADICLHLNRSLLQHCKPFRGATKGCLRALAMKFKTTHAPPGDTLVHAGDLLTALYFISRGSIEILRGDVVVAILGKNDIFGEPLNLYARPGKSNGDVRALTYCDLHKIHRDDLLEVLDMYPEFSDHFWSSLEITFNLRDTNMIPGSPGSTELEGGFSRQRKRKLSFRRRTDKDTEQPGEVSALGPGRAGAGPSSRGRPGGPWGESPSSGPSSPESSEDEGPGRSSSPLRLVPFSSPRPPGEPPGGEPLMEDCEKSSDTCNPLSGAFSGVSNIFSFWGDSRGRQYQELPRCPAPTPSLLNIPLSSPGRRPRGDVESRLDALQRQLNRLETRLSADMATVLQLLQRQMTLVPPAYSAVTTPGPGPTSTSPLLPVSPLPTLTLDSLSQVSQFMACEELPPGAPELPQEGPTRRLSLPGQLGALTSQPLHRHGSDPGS
Sequence of Cytochrome P450 3A4 (P08684 whole entry): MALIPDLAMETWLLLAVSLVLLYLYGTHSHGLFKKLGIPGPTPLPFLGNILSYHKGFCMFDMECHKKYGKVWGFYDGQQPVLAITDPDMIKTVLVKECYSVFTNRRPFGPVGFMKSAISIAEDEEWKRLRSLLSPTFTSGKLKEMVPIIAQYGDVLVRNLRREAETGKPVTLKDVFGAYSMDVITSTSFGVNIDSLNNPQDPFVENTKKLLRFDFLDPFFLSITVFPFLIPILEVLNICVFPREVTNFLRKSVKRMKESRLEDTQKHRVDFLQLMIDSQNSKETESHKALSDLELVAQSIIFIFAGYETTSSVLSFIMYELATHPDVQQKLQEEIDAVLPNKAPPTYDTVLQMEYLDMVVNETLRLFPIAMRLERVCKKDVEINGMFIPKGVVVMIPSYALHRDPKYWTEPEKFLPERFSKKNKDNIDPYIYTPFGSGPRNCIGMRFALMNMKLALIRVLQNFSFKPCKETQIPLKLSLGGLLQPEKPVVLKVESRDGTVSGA

Structure (SMILES)	fraction unbound [1]	pEC50 [2]	pIC50 [3]	Ratio (HeLa [8])	solubility [9] [µM]	logD [10]	Ratio (HeLa [12])	also measured
CC(=O)N1CCN(CCOc2ccc(-c3cccc4c(=O)cc(N5CCOCC5)oc34)c3sc4ccccc4c23)CC1	0.0049	6.78	8.70	–	–	–	–	–
O=c1cc(N2CCOCC2)oc2c(-c3ccccc3)cccc12 [LY-294002]	–	–	–	–	–	–	–	pIC50 [4]: 6.66; pIC50 [5]: 5.55; pIC50 [6]: < 5.00; pIC50 [7]: < 5.00
CN1CCN(CC(=O)Nc2ccc(-c3cccc4c(=O)cc(N5CCOCC5)oc34)c3sc4ccccc4c23)CC1	0.036	6.37	7.92	7.4	5 (≈ 2.84 µg/mL)	3	2.4	pIC50 (Cytochrome P450 2C9): < 5.00; pIC50 (Cytochrome P450 2D6): < 5.00; pIC50 [11]: < 5.00; pIC50 (Cytochrome P450 1A2): < 5.00; pIC50 (Cytochrome P450 3A4): < 5.00; pIC50 (Cytochrome P450 2C19): < 5.00
O=C(CN1CCN(CCO)CC1)Nc1ccc(-c2cccc3c(=O)cc(N4CCOCC4)oc23)c2sc3ccccc3c12	0.098	6.96	8.30	8.4	154 (≈ 92.2 µg/mL)	2.7	2	pIC50 (Cytochrome P450 2C9): < 5.00; pIC50 (Cytochrome P450 2D6): < 5.00; pIC50 [11]: < 4.52; pIC50 (Cytochrome P450 1A2): < 5.00; pIC50 (Cytochrome P450 3A4): < 5.00; pIC50 (Cytochrome P450 2C19): < 5.00
O=c1cc(N2CCOCC2)oc2c(-c3cccc4c3sc3ccccc34)cccc12	0.0004	6.67	7.38	2.8	< 0.2	> 4.3	2.2	pIC50 [11]: 4.85; pIC50 [13]: 7.80; pIC50 [4]: 7.52; pIC50 [14]: 7.40; pIC50 [15]: 6.66; pIC50 [5]: 5.62; pIC50 [6]: < 5.00; pIC50 [7]: < 5.00
CCN1CCN(CC(=O)Nc2ccc(-c3cccc4c(=O)cc(N5CCOCC5)oc34)c3sc4ccccc4c23)CC1	0.036	6.87	–	–	161 (≈ 93.8 µg/mL)	3.05	–	pIC50 (Cytochrome P450 2C9): < 5.00; pIC50 (Cytochrome P450 2D6): < 5.00; pIC50 (Cytochrome P450 1A2): < 5.00; pIC50 (Cytochrome P450 3A4): < 5.00; pIC50 [13]: 9.30; pIC50 [4]: > 10.00; pIC50 [15]: 6.23; pIC50 [5]: 5.00; pIC50 [16]: 8.40; inhibition [17]: 44%; pIC50 (Cytochrome P450 2C19): < 5.00; pIC50 (HeLa [18]): < 4.60; pIC50 [6]: < 5.00; pIC50 [7]: < 5.00
CC(=O)N1CCN(CC(=O)Nc2ccc(-c3cccc4c(=O)cc(N5CCOCC5)oc34)c3sc4ccccc4c23)CC1	–	–	8.30	4.8	–	–	1.4	–
O=C(CN(CCO)CCO)Nc1ccc(-c2cccc3c(=O)cc(N4CCOCC4)oc23)c2sc3ccccc3c12	–	–	8.22	1.9	–	–	1.1	–
CN1CCCC1CCNCCC(=O)Nc1ccc(-c2cccc3c(=O)cc(N4CCOCC4)oc23)c2sc3ccccc3c12 (centres undefined)	–	–	7.89	1.2	–	–	1.3	–
CN(CC(N)=O)C(=O)COc1ccc(-c2cccc3c(=O)cc(N4CCOCC4)oc23)c2sc3ccccc3c12	–	–	7.96	1.4	–	–	0.9	–
O=C(CN1CCN(c2ccccn2)CC1)Nc1ccc(-c2cccc3c(=O)cc(N4CCOCC4)oc23)c2sc3ccccc3c12	–	–	8.15	9.9	–	–	1.8	–
CN1CCCN(CC(=O)Nc2ccc(-c3cccc4c(=O)cc(N5CCOCC5)oc34)c3sc4ccccc4c23)CC1	–	–	7.26	7.6	–	–	1.7	–

From ChEMBL document CHEMBL2417539, “1-substituted (Dibenzo[b,d]thiophen-4-yl)-2-morpholino-4H-chromen-4-ones endowed with dual DNA-PK/PI3-K inhibitory activity” (J Med Chem, 2013)
